Laboratory results reported in ChEMBL document CHEMBL4004811, “Enantiodivergence in the Biosynthesis of Bromotyrosine Alkaloids from Sponges?” (2017).
Active and inactive are the calls of the source. The calls are words filed in the database; no cut-off is given here.

What was measured:
Format in all cases: functional
Staphylococcus aureus [1] = test: Antimicrobial activity against methicillin-sensitive Staphylococcus aureus ATCC 29213 after 18 hrs by MTT dye based TLC assay
In short: (§1)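 Overlay TLC bioautography: compounds applied on TLC plates and overlaid with the bacterial culture. Activity is reported as the minimum inhibitory quantity (MIQ), in μg of compound.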

Staphylococcus aureus [2] = test: Antimicrobial activity against multidrug-resistant Staphylococcus aureus after 18 hrs by MTT dye based TLC assay
In short: (§2)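 Overlay TLC bioautography: samples applied to TLC plates and overlaid with the bacterial culture. The panel covered three S. aureus strains and one E. coli strain. Activity is read as minimum inhibitory quantity (MIQ, μg per spot).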

Staphylococcus aureus [3] = test: Antimicrobial activity against methicillin-resistant Staphylococcus aureus ATCC BAA1026 after 18 hrs by MTT dye based TLC assay; in short: as §2
Escherichia coli = test: Antimicrobial activity against Escherichia coli ATCC 25922 after 18 hrs by MTT dye based TLC assay; in short: as §1

Row | Compound | Activity (Staphylococcus aureus [1]) | Activity (Staphylococcus aureus [2]) | Activity (Staphylococcus aureus [3]) | Activity (Escherichia coli) | MIC (Staphylococcus aureus [1]) | MIC (Staphylococcus aureus [2]) | MIC (Staphylococcus aureus [3])
1 | COC1=C(Br)[C@@H](O)[C@]2(C=C1Br)CC(C(=O)NCCCOc1c(Br)cc(CC(N)C(=O)O)cc1Br)=NO2 (some centres not stated) | Active | Active | Active | inactive | – | – | –
2 | COC1=C(Br)[C@@H](O)[C@]2(C=C1Br)CC(C(=O)NCCCOc1c(Br)cc(CCN)cc1Br)=NO2 | Active | Active | Active | inactive | – | – | –
3 | COC1=C(Br)[C@@H](O)[C@]2(C=C1Br)CC(C(=O)NCCc1cc(Br)c(O)c(Br)c1)=NO2 | – | Active | Active | inactive | 0.31 µg | – | –
4 | COC1=C(Br)[C@@H](O)[C@]2(C=C1Br)CC(C(=O)NCCc1ccc(O)c(Br)c1)=NO2 | – | Active | Active | inactive | 0.31 µg | – | –
5 | COc1ccc(C/C(=N\O)C(=O)NCCc2cc(Br)c(OCCCN(C)C)c(Br)c2)cc1Br | Active | Active | Active | inactive | – | – | –
6 | CCOC1(CCCNC(=O)C2=NO[C@@]3(C=C(Br)C(OC)=C(Br)[C@H]3O)C2)N=C(N)NC1=O (mixture of isomers) | Active | Active | Active | inactive | – | – | –
7 | COC1=C(Br)[C@@H](O)[C@]2(C=C1Br)CC(C(N)=O)=NO2 | Active | Active | Active | inactive | – | – | –
8 | CNCCCOc1c(Br)cc(CCNC(=O)/C(Cc2ccc(OC)c(Br)c2)=N/O)cc1Br | Active | Active | Active | inactive | – | – | –
9 | COC1=C(Br)[C@@H](O)[C@]2(C=C1Br)CC(C(=O)NCCCOc1c(Br)cc(C/C(=N\O)C(=O)NCCc3cnc(N)[nH]3)cc1Br)=NO2 | Active | Active | Active | inactive | – | – | –
10 | CN[C@H](CC(C)C)C(=O)N[C@H]1C(=O)N[C@@H](CC(N)=O)C(=O)N[C@H]2C(=O)N[C@H]3C(=O)N[C@H](C(=O)N[C@H](C(=O)O)c4cc(O)cc(O)c4-c4cc3ccc4O)[C@H](O)c3ccc(c(Cl)c3)Oc3cc2cc(c3O[C@@H]2O[C@H](CO)[C@@H](O)[C@H](O)[C@H]2O[C@H]2C[C@](C)(N)[C@H](O)[C@H](C)O2)Oc2ccc(cc2Cl)[C@H]1O [VANCOMYCIN] | – | – | – | – | – | 0.63 µg | 0.63 µg
11 | COC1=C(Br)[C@@H](O)[C@]2(C=C1Br)CC(C(=O)NCCCC(=O)O)=NO2 | Active | Active | Active | inactive | – | – | –
